Screening data: PubChem, Broad Institute
In the library only some 1.9% were active in any assay of this set; here they are far more common.
SR-BI DiI-HDL act – enhances SR-BI lipid uptake from DiI-HDL. CHO ldlA[mSR-BI] cells, DiI-HDL uptake fluorescence, 3 h; 100 = double the neutral-control signal. activation, % at 12.5 µM. actives 0.096% (n = 320,000);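 active = mean replicate activation of at least 60% and every replicate at or above 60%; inconclusive = mean or all-replicate condition met, but not both; inactive = mean below 60% and not all replicates reaching 60%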
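material = CHO ldlA[mSR-BI] cells | medium = Ham's F12 with 0.5% BSA, HEPES 25 mM, pH 7.4 | reagent = fluorescent DiI-HDL, 10 µg/mL final | compound dosing = single-point compound dose | incubation = 3 h, 37 °C | measured by = bottom-read fluorescence, 550/595 nm | measure = HDL uptake via cellular fluorescence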
PglD inh – blocks C. jejuni PglD acetyltransferase activity; purified PglD enzyme, DTNB colorimetric CoA detection; inhibition, % at 12.5 µM; actives 0.098% (n = 360,000); in the data active = inhibition above about 16%, passing the limit was not always enough; inconclusive = no clear call, values can overlap the other calls
Rtt109 HAT inh – blocks Candida albicans Rtt109/Vps75 acetyltransferase activity | inhibition, % at 34.9 µM | actives 0.16% (n = 330,000) | purified Rtt109/Vps75, ThioGlo CoA-SH fluorescence, 4 h;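 active = inhibition of at least 50% in every replicate; inconclusive = best replicate reaches 50% inhibition but some replicates fall short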
Target sequence (Q5AAJ8 whole entry, looked up): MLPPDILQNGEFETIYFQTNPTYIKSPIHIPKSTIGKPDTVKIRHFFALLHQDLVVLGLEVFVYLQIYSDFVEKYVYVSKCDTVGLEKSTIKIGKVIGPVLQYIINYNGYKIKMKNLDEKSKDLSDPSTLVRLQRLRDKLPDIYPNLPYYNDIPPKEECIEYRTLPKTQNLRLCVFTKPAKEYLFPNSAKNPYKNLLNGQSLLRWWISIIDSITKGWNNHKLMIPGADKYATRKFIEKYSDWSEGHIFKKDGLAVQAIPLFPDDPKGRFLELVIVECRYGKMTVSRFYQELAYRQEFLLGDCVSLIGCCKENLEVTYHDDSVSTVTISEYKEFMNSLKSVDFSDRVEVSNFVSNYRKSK
Glyco luc inh – N-linked glycosylation inhibition. D54 ERlucT glycosylation luciferase reporter, 24 h; percent of 100 nM tunicamycin response. reporter increase, % at 12.5 µM. actives 0.23% (n = 360,000). AID 588692;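 active = mean luciferase reporter signal, scaled so untreated is 0 and the glycosylation-blocking control 100, at or above a set limit in every replicate; inconclusive = mean reaches the limit but not every replicate does; inactive = mean below the limit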;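 note: luciferase carries N-glycosylation sites so blocking glycosylation raises the light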
Env fusion inh – HIV envelope-mediated fusion inhibition; inhibition, % at 12.3 µM; HeLa-JRFL Env/CEM21 cell fusion, luciferase; actives 1.1% (n = 360,000);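 active = mean replicate inhibition score of at least 50 and every replicate individually at or above 50; inconclusive = only one of the two criteria met; inactive = mean below 50 and not all replicates reaching 50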
SR-BI HDL uptake – mouse SR-BI HDL lipid transfer inhibition | Q61009 | ldlA[mSR-BI] CHO cells, DiI-HDL uptake fluorescence, 3 h | inhibition, % at 12.5 µM | actives 0.96% (n = 320,000) | AID 488896;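 active = mean replicate inhibition of at least 70% and a set share of replicates each scoring 70 or more; inconclusive = meets just one of the two criteria; inactive = fails both criteria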
Hits are given with their value; – = inactive; ? = inconclusive; · = no result given; [ ] = another dose, or the depositor's remark.

SMILES	SR-BI DiI-HDL act	PglD inh	Rtt109 HAT inh	Glyco luc inh	Env fusion inh	SR-BI HDL uptake
O=C(C[C@H]1CC[C@@H](NC(=O)CN2CCOCC2)[C@@H](CO)O1)NC1CCCCC1	·	–	·	·	–	·
Cc1cc(C)nc(N/N=C/C2=C(N3CCOCC3)C(=C\c3ccc(Cl)cc3)/CC2)n1	–	·	–	–	–	74
Cn1cnc(CCNC(=O)C[C@@H]2CC[C@@H]3[C@H](COC[C@H](O)CN3C(=O)C3CC3)O2)c1	·	–	·	·	·	·
O=C(N[C@H]1CC[C@@H](CCNS(=O)(=O)Cc2ccccc2)O[C@H]1CO)c1cnccn1	·	–	·	·	–	·
CCC(C)NS(=O)(=O)c1ccc(S(=O)(=O)N2CCCC3(CCCCC3)C2)cc1 (centres undefined)	–	–	–	–	77	–
Oc1ccc(C=NNc2ccccn2)c(O)c1	–	·	–	–	69	–
CCCCOn1c(C)c(C(C)=O)c2c3no[n+]([O-])c3ccc21	–	–	–	–	–	77.7
FC(F)(F)c1nnc2c(Sc3ccccc3)nc3ccccc3n12	–	·	–	–	–	–
C[C@H](O)C#Cc1ccc2c(c1)O[C@@H](CN(C)C)[C@@H](C)CN([C@H](C)CO)S2(=O)=O	·	–	·	·	–	·
C[C@H](CO)N1C[C@H](C)[C@H](CN(C)Cc2cccc(F)c2)OCc2ccccc2-c2ccccc2C1=O	·	·	·	·	75[16.7 µM]	·
CCOC(=O)N1CCC(Nc2cc(C)nc3c(-c4ccccc4OC)c(C)nn23)CC1	–	–	–	–	–	–
COc1ccc(C(CCNCc2ccc(N(C)C)cc2)c2ccccc2)cc1 (centres undefined)	–	–	–	–	69.2	–
COc1ccc(CNC(=O)C[C@@H]2C[C@@H]3c4cc(NC(=O)CC5CC5)ccc4O[C@@H]3[C@H](CO)O2)cc1	·	–	·	·	–	·
COc1ccccc1CN1C(=O)c2ccccc2[C@](Cc2ccccc2I)(C(=O)NCc2ccccc2)[C@@H]1c1ccc(CO)cc1	·	·	·	·	60[16.7 µM]	·
C[C@H]1CN([C@@H](C)CO)C(=O)c2cccc(NS(=O)(=O)c3cccs3)c2O[C@@H]1CN(C)Cc1ccncc1	·	–	·	·	·	·
C[C@H]1CN([C@@H](C)CO)C(=O)c2cccc(NC(=O)Nc3ccc(F)cc3)c2O[C@H]1CN(C)S(C)(=O)=O	·	–	·	·	–	·
O=[N+]([O-])c1ccc(-c2ccc(S(=O)(=O)N3CCOCC3)cc2)cc1	–	–	–	–	–	80
C[C@H]1CCCCO[C@H](CN(C)C(=O)c2ccccc2)[C@@H](C)CN([C@@H](C)CO)C(=O)c2cc(NC(=O)CCCN(C)C)ccc2O1	·	–	·	·	–	·
CN(C)c1ccc(/C=C/c2ccc3ccccc3[n+]2C)cc1	–	–	–	–	·	–
O=C(Nc1ccc2nc(-c3ccccn3)[nH]c2c1)C1CCCCC1	–	–	–	–	–	–
O=S(=O)(NCC(c1ccc2c(c1)OCO2)N1CCOCC1)c1ccccc1 (centres undefined)	347	–	–	–	–	–
CN(C)CCCNC(=O)[C@H]1[C@H](CO)[C@H]2Cn3c(ccc(-c4ccc(F)cc4)c3=O)[C@@H]1N2C	·	–	·	·	·	·
COCC1CCCN(Cc2cn(Cc3ccccc3)nc2-c2cc3ccccc3o2)C1 (centres undefined)	–	–	–	–	58	–
O=C(Nc1ccc(Cl)cc1)N1CCN(c2ccccc2)CC1	–	–	–	–	·	–
C[C@H]1CN([C@@H](C)CO)C(=O)c2cccc(NC(=O)NC3CCCCC3)c2O[C@H]1CN(C)Cc1ccc2c(c1)OCO2	·	–	·	·	–	·
SMILES	SR-BI DiI-HDL act	PglD inh	Rtt109 HAT inh	Glyco luc inh	Env fusion inh	SR-BI HDL uptake
C[C@H](NC(=O)C[C@@H]1C=C[C@H](NC(=O)C2CCOCC2)[C@H](CO)O1)c1ccccc1	·	–	·	·	–	·
CCCCC[C@H](C)N1C[C@H](COCc2ccccc2)Oc2cc(N3CCC[C@H]3C(N)=O)ccc2S1(=O)=O	·	·	·	·	–	·
COC(=O)c1cccc(Oc2cccc(Cl)n2)c1	–	–	54	–	–	–
Nc1ccc2c(c1)Cc1cc(N)c(Cl)cc1-2	–	–	–	–	–	–
CC1(Cc2ccc(C(F)(F)F)o2)C(=O)Nc2cc(-c3ccc(F)cc3F)ccc21 (centres undefined)	·	–	·	–	62	·
COc1ccccc1NC(=O)N[C@@H]1C=C[C@H](CC(=O)N[C@H](C)c2ccccc2)O[C@H]1CO	·	–	·	·	95[16.7 µM]	·
C=CS(=O)(=O)c1c2cc(OC)ccc2nc2ccc(OC)cc12	–	·	–	53.1	–	–
Cc1[nH]nc2ncc(C(=O)c3ccccc3O)cc12	–	–	–	–	64	–
C[C@@H]1CN([C@@H](C)CO)S(=O)(=O)c2ccc(-c3ccc(F)cc3)cc2O[C@@H]1CN(C)C(=O)C1CCCCC1	·	–	·	·	–	·
C[n+]1c(-c2ccccc2)cc2c(=Cc3ccc([N+](=O)[O-])cc3)c3ccccc3n21	–	·	–	–	–	?
CCOC(=O)c1c(C)[nH]c(C(=O)N/N=C/c2ccc(OC)c(OC)c2)c1C	–	–	–	?	–	–
COc1ccc(S(=O)(=O)N[C@@H]2CC[C@@H](CC(=O)NCCc3ccncc3)O[C@H]2CO)cc1	·	–	·	·	–	·
Cc1cc(C)cc(N=c2c([N+](=O)[O-])nn(-c3ccc4c(c3)OCCO4)n2O)c1	–	–	–	–	65	–
CCc1ccc(CNC(=O)CC2C(=O)NCCN2Cc2ccccc2F)nc1 (centres undefined)	–	–	–	–	56	–
Fc1ccc(-n2nnnc2-c2cnc(-c3cccs3)nc2C(F)(F)F)cc1	–	·	–	–	76.9	–
Oc1cccc(C=NNc2ccccn2)c1	–	–	–	–	–	–
CC1(Cc2cc(Cl)ccc2C(F)(F)F)C(=O)Nc2cc(F)ccc21 (centres undefined)	·	–	·	–	·	·
C/C(=N\OCc1cccc(C(=O)O)c1)c1ccc(Cl)cc1	·	–	·	–	62	·
